tested on: HeLa; experiment: Tested for effect of compound on G0/G1 cell cycle phase and apoptosis in HeLa cells at a dose of 10E-6 for 72 hr; type: functional, Homo sapiens; conditions: not given
Outline: (§1)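 HeLa cells were grown in DMEM with 10% heat-inactivated FCS and 2 mM L-glutamine at 37 °C in 5% CO2. They were exposed to 10^-6 to 10^-8 M for 24, 48 or 72 h. Then (3-5)×10^5 cells were fixed overnight in 70% ethanol at 4 °C, PBS-washed, and given 1 mg/mL RNase A plus 20 µg/mL propidium iodide for 1 h at room temperature. DNA content was read by flow cytometry. Sub-G1 (hypodiploid) % counted as apoptotic. Untreated controls were run in parallel. Representative of three independent experiments.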

| Compound | Activity |
| --- | --- |
| CCn1nccc1/N=C/C1=Cc2cc3c(cc2C(c2cc(OC)c(OC)c(OC)c2)[C@@H]1C(=O)OC)OCO3 (stereo not given in full) | 31.3% |

tested on: HeLa; experiment: Tested for effect of compound on Sub-G1 cell cycle phase and apoptosis in HeLa cells at a dose of 10E-8 for 24 hr; type: functional, Homo sapiens; conditions: not given
Outline: (§2)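 HeLa cells grown in DMEM with 10% heat-inactivated FCS, 2 mM L-glutamine, penicillin and gentamicin at 37 °C, 5% CO2. Exposed to compound at 10^-6 to 10^-8 M for 24, 48 or 72 h, untreated controls run in parallel. (3-5) × 10^5 cells fixed overnight in 70% ethanol at 4 °C, then RNase A plus propidium iodide. Phase fractions measured by flow cytometry, with sub-G1 (hypodiploid) cells counted as apoptotic. Three independent experiments.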

| Compound | Activity |
| --- | --- |
| CCn1nccc1/N=C/C1=Cc2cc3c(cc2C(c2cc(OC)c(OC)c(OC)c2)[C@@H]1C(=O)OC)OCO3 (stereo not given in full) | 1.3% |

tested on: HeLa; experiment: Tested for effect of compound on S cell cycle phase and apoptosis in HeLa cells at a dose of 10E-7 for 48 hr; type: functional, Homo sapiens; conditions: not given; outline: as §2

| Compound | Activity |
| --- | --- |
| CCn1nccc1/N=C/C1=Cc2cc3c(cc2C(c2cc(OC)c(OC)c(OC)c2)[C@@H]1C(=O)OC)OCO3 (stereo not given in full) | 13% |

tested on: HeLa; experiment: Tested for effect of compound on G2/M cell cycle phase and apoptosis in HeLa cells at a dose of 10E-6 for 24 hr; type: functional, Homo sapiens; conditions: not given; outline: as §1

| Compound | Activity |
| --- | --- |
| CCn1nccc1/N=C/C1=Cc2cc3c(cc2C(c2cc(OC)c(OC)c(OC)c2)[C@@H]1C(=O)OC)OCO3 (stereo not given in full) | 81.5% |

tested on: HeLa; experiment: Tested for effect of compound on G0/G1 cell cycle phase and apoptosis in HeLa cells at a dose of 10E-8 for 24 hr; type: functional, Homo sapiens; conditions: not given; outline: as §1

| Compound | Activity |
| --- | --- |
| CCn1nccc1/N=C/C1=Cc2cc3c(cc2C(c2cc(OC)c(OC)c(OC)c2)[C@@H]1C(=O)OC)OCO3 (stereo not given in full) | 56.4% |

tested on: HeLa; experiment: Tested for effect of compound on G2/M cell cycle phase and apoptosis in HeLa cells at a dose of 10E-8 for 24 hr; type: functional, Homo sapiens; conditions: not given; outline: as §2

| Compound | Activity |
| --- | --- |
| CCn1nccc1/N=C/C1=Cc2cc3c(cc2C(c2cc(OC)c(OC)c(OC)c2)[C@@H]1C(=O)OC)OCO3 (stereo not given in full) | 24.1% |

tested on: HeLa; experiment: Tested for effect of compound on S cell cycle phase and apoptosis in HeLa cells at a dose of 10E-8 for 48 hr; type: functional, Homo sapiens; conditions: not given; outline: as §2

| Compound | Activity |
| --- | --- |
| CCn1nccc1/N=C/C1=Cc2cc3c(cc2C(c2cc(OC)c(OC)c(OC)c2)[C@@H]1C(=O)OC)OCO3 (stereo not given in full) | 14.1% |

tested on: HT-29; experiment: In vitro cytotoxicity against HT-29 (human colon carcinoma) cell line.; type: functional, cell-based; conditions: Homo sapiens, HT-29

| Compound | IC50 |
| --- | --- |
| CCn1nccc1/N=C/C1=Cc2cc3c(cc2C(c2cc(OC)c(OC)c(OC)c2)[C@@H]1C(=O)OC)OCO3 (stereo not given in full) | 48 nM |

tested on: HeLa; experiment: Tested for effect of compound on G0/G1 cell cycle phase and apoptosis in HeLa cells at a dose of 10E-7 for 48 hr; type: functional, Homo sapiens; conditions: not given; outline: as §1

| Compound | Activity |
| --- | --- |
| CCn1nccc1/N=C/C1=Cc2cc3c(cc2C(c2cc(OC)c(OC)c(OC)c2)[C@@H]1C(=O)OC)OCO3 (stereo not given in full) | 49.5% |

tested on: HeLa; experiment: Tested for effect of compound on S cell cycle phase and apoptosis in HeLa cells at a dose of 10E-6 for 48 hr; type: functional, Homo sapiens; conditions: not given; outline: as §2

| Compound | Activity |
| --- | --- |
| CCn1nccc1/N=C/C1=Cc2cc3c(cc2C(c2cc(OC)c(OC)c(OC)c2)[C@@H]1C(=O)OC)OCO3 (stereo not given in full) | 10.8% |

tested on: HeLa; experiment: Tested for effect of compound on S cell cycle phase and apoptosis in HeLa cells at a dose of 10E-7 for 24 hr; type: functional, Homo sapiens; conditions: not given; outline: as §2

| Compound | Activity |
| --- | --- |
| CCn1nccc1/N=C/C1=Cc2cc3c(cc2C(c2cc(OC)c(OC)c(OC)c2)[C@@H]1C(=O)OC)OCO3 (stereo not given in full) | 18.3% |

tested on: HeLa; experiment: Tested for effect of compound on G2/M cell cycle phase and apoptosis in HeLa cells at a dose of 10E-8 for 48 hr; type: functional, Homo sapiens; conditions: not given; outline: as §2

| Compound | Activity |
| --- | --- |
| CCn1nccc1/N=C/C1=Cc2cc3c(cc2C(c2cc(OC)c(OC)c(OC)c2)[C@@H]1C(=O)OC)OCO3 (stereo not given in full) | 28.2% |

tested on: HeLa; experiment: Tested for effect of compound on Sub-G1 cell cycle phase and apoptosis in HeLa cells at a dose of 10E-6 for 24 hr; type: functional, Homo sapiens; conditions: not given; outline: as §2

| Compound | Activity |
| --- | --- |
| CCn1nccc1/N=C/C1=Cc2cc3c(cc2C(c2cc(OC)c(OC)c(OC)c2)[C@@H]1C(=O)OC)OCO3 (stereo not given in full) | 2.1% |

tested on: HeLa; experiment: Tested for effect of compound on G0/G1 cell cycle phase and apoptosis in HeLa cells at a dose of 10E-8 for 48 hr; type: functional, Homo sapiens; conditions: not given; outline: as §1

| Compound | Activity |
| --- | --- |
| CCn1nccc1/N=C/C1=Cc2cc3c(cc2C(c2cc(OC)c(OC)c(OC)c2)[C@@H]1C(=O)OC)OCO3 (stereo not given in full) | 56% |

tested on: HeLa; experiment: Tested for effect of compound on Sub-G1 cell cycle phase and apoptosis in HeLa cells at a dose of 10E-7 for 48 hr; type: functional, Homo sapiens; conditions: not given; outline: as §2

| Compound | Activity |
| --- | --- |
| CCn1nccc1/N=C/C1=Cc2cc3c(cc2C(c2cc(OC)c(OC)c(OC)c2)[C@@H]1C(=O)OC)OCO3 (stereo not given in full) | 1.9% |

tested on: HeLa; experiment: Tested for effect of compound on G0/G1 cell cycle phase and apoptosis in HeLa cells at a dose of 10E-7 for 72 hr; type: functional, Homo sapiens; conditions: not given; outline: as §1

| Compound | Activity |
| --- | --- |
| CCn1nccc1/N=C/C1=Cc2cc3c(cc2C(c2cc(OC)c(OC)c(OC)c2)[C@@H]1C(=O)OC)OCO3 (stereo not given in full) | 37.7% |

tested on: SK-MEL-28; experiment: Tested in vitro for antineoplastic activity against MEL-28 (human melanoma) tumor cell line; type: functional, cell-based; conditions: not given
Outline: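 MEL-28 cells seeded at 2 × 10^4 cells/well in MEM–10% FCS containing graded compound concentrations. Incubated 4 days at 37 °C, 10% CO2, 98% humidity. Stained with crystal violet and inhibition judged against untreated controls, which were kept in exponential growth. Mean of duplicate wells.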

| Compound | IC50 |
| --- | --- |
| CCn1nccc1/N=C/C1=Cc2cc3c(cc2C(c2cc(OC)c(OC)c(OC)c2)[C@@H]1C(=O)OC)OCO3 (stereo not given in full) | 960 nM |

tested on: HeLa; experiment: Tested for effect of compound on S cell cycle phase and apoptosis in HeLa cells at a dose of 10E-6 for 24 hr; type: functional, Homo sapiens; conditions: not given; outline: as §2

| Compound | Activity |
| --- | --- |
| CCn1nccc1/N=C/C1=Cc2cc3c(cc2C(c2cc(OC)c(OC)c(OC)c2)[C@@H]1C(=O)OC)OCO3 (stereo not given in full) | 9.6% |

tested on: HeLa; experiment: Tested for effect of compound on G2/M cell cycle phase and apoptosis in HeLa cells at a dose of 10E-6 for 72 hr; type: functional, Homo sapiens; conditions: not given; outline: as §2

| Compound | Activity |
| --- | --- |
| CCn1nccc1/N=C/C1=Cc2cc3c(cc2C(c2cc(OC)c(OC)c(OC)c2)[C@@H]1C(=O)OC)OCO3 (stereo not given in full) | 21% |

tested on: HeLa; experiment: Tested for effect of compound on Sub-G1 cell cycle phase and apoptosis in HeLa cells at a dose of 10E-7 for 24 hr; type: functional, Homo sapiens; conditions: not given; outline: as §2

| Compound | Activity |
| --- | --- |
| CCn1nccc1/N=C/C1=Cc2cc3c(cc2C(c2cc(OC)c(OC)c(OC)c2)[C@@H]1C(=O)OC)OCO3 (stereo not given in full) | 1.8% |
